Active and inactive are the calls of the source. The calls are words filed in the database; no cut-off is given here.

Assay [1] addresses T1, G-protein coupled bile acid receptor 1 (Homo sapiens) (UniProt Q8TDU6).
T1 sequence (whole entry): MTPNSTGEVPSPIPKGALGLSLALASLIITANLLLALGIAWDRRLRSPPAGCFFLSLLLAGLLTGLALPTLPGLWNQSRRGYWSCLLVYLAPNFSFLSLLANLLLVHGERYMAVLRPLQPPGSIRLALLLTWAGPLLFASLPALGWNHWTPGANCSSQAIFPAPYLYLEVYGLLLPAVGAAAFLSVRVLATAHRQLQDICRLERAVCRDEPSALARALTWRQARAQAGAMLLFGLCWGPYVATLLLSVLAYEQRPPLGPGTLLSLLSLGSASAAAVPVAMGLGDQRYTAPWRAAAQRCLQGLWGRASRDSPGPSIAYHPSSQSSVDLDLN
As to the kind of experiment: Agonist activity at human TGR5 expressed in HEK293 cells at 10 uM incubated for 30 mins by SEAP reporter gene based assay relative to control. Format: functional, cell-based. The method in brief:
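293T/17 cells reverse-transfected with human TGR5 on reporter strips (3.8 × 10^4 cells/well, 20 h), then moved to serum-free DMEM stimulation medium with 1% DMSO. Compound at 10 µM in triplicate, 30 min on the bench, then 7 h at 37 °C. Medium heated 65 °C 30 min, SEAP substrate added, luminescence read. Efficacy is basal-subtracted RLU as % of 10 µM LCA. Mean ± SD of ≥2 independent experiments.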
For orientation: Reporter assays use an easily measured gene product as a stand-in for the process of interest.

Assay [2] addresses T2, G-protein coupled bile acid receptor 1 (Homo sapiens, UniProt Q8TDU6).
T2 sequence (Q8TDU6 whole entry): T1 sequence (whole entry)
Description: Agonist activity at human TGR5 expressed in HEK293 cells incubated for 30 mins by SEAP reporter gene based assay. Type of assay: functional, cell-based. In a few lines: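 Human TGR5 reverse-transfected 293T/17 cells in serum-free stimulation medium with 1% DMSO received a concentration series in triplicate, 30 min at bench then 7 h at 37 °C, 5% CO2. SEAP luminescence was read after heat inactivation at 65 °C. Response is % of 10 µM LCA, fitted by four-parameter unconstrained nonlinear regression to give EC50. Mean ± SD of three independent experiments.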

Assay [3] deals with T3, Bile acid receptor (Homo sapiens) (UniProt Q96RI1).
T3 sequence (whole entry): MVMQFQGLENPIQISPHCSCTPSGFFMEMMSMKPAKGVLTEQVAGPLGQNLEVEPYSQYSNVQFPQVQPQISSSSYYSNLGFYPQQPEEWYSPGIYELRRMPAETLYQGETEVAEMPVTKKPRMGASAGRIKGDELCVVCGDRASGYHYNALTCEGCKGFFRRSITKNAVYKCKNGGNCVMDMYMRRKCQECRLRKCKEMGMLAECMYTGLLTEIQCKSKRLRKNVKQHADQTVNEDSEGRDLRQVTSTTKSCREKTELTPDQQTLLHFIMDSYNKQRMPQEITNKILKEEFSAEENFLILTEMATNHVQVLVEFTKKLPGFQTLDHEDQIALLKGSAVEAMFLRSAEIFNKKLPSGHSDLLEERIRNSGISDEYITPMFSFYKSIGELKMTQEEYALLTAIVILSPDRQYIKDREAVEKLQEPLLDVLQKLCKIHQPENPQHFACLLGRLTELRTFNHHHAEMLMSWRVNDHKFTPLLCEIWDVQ
Description: Agonist activity at FXR (unknown origin) at 10 uM relative to control. The method in brief: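 Nuclear hormone receptor (NHR) transactivation screen at FXR run by Eurofins DiscoverX; test agents at 10 µM.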

As for `CC[C@H]1[C@@H](O)[C@H]2[C@@H]3CC[C@H]([C@H](C)CCCC(=O)O)[C@H]3[C@H](C)C[C@@H]2[C@@]2(C)CC[C@@H](O)C[C@@H]12`, in assay [1] (filed as agonist), the Activity worked out at 54%.

Turning to `C[C@H](CCC(=O)O)[C@H]1CC[C@@H]2[C@@H]1[C@H](C)C[C@H]1[C@H]2[C@H](O)C[C@@H]2C[C@H](O)CC[C@@]21C`, the outcome in assay [1] was inactive.

`C[C@H](CCCCC(=O)O)[C@@H]1CC[C@@H]2[C@@H]1[C@H](C)C[C@H]1[C@H]2[C@H](O)C[C@@H]2C[C@H](O)CC[C@@]21C`: the Activity in assay [1] (filed as agonist) stood at 43%.

Compound `C[C@H](CCCC(=O)NCCS(=O)(=O)O)[C@@H]1CC[C@@H]2[C@@H]1[C@H](C)C[C@H]1[C@H]2[C@H](O)C[C@@H]2C[C@H](O)CC[C@@]21C` gave an Activity in assay [1] (filed as agonist) of 62%.

Take `CC[C@H]1[C@@H](O)[C@H]2[C@@H]3CC[C@H]([C@H](C)CCC(=O)NCCS(=O)(=O)O)[C@H]3[C@H](C)C[C@@H]2[C@@]2(C)CC[C@@H](O)C[C@@H]12`: it took 5200 nM to reach a half-maximal effect in assay [2] (EC50). Besides, the Activity in assay [1] (filed as agonist) was 99%.

In turn, `CC[C@H]1[C@@H](O)[C@H]2[C@@H]3CC[C@H]([C@H](C)CCC(=O)O)[C@H]3[C@H](C)C[C@@H]2[C@@]2(C)CC[C@@H](O)C[C@@H]12` yielded an Activity in assay [1] of 33%.

Take `CC[C@H]1[C@@H](O)[C@H]2[C@@H]3CC[C@@H]([C@H](C)CC(=O)NCCS(=O)(=O)O)[C@H]3[C@H](C)C[C@@H]2[C@@]2(C)CC[C@@H](O)C[C@@H]12`: the Activity in assay [1] (filed as agonist) was found to be 42%.

With `C[C@H](CC(=O)O)[C@@H]1CC[C@@H]2[C@@H]1[C@H](C)C[C@H]1[C@H]2[C@H](O)C[C@@H]2C[C@H](O)CC[C@@]21C`, the Activity in assay [1] came out at 4%.

For the compound `CC[C@H]1[C@@H](O)[C@H]2[C@@H]3CC[C@H]([C@H](C)CC(=O)O)[C@H]3[C@H](C)C[C@@H]2[C@@]2(C)CC[C@@H](O)C[C@@H]12`, the Activity in assay [1] came out at 11%.

In assay [1], `C[C@H](CCCC(=O)O)[C@@H]1CC[C@@H]2[C@@H]1[C@H](C)C[C@H]1[C@H]2[C@H](O)C[C@@H]2C[C@H](O)CC[C@@]21C` had an Activity of 26%.

As for `CC[C@H]1[C@@H](O)[C@H]2[C@@H]3CC[C@@H]([C@H](C)CCC(=O)NCCS(=O)(=O)O)[C@H]3[C@H](C)C[C@@H]2[C@@]2(C)CC[C@@H](O)C[C@@H]12`, in assay [2], the midpoint of the response, the EC50, lay at 310 nM. In assay [1] (filed as agonist), this compound displayed an Activity of 99%.

Compound `C[C@@H]1C[C@H]2[C@H]([C@@H]3CC[C@@H]([C@H](C)C(=O)O)[C@H]31)[C@H](O)C[C@@H]1C[C@H](O)CC[C@@]12C` yielded an Activity in assay [1] of 4%.

For the compound `C[C@@H]1C[C@H]2[C@H]([C@@H]3CC[C@@H]([C@H](C)C(=O)NCCS(=O)(=O)O)[C@H]31)[C@H](O)C[C@@H]1C[C@H](O)CC[C@@]12C`, the Activity in assay [1] (filed as agonist) came to 56%.

Regarding `CC[C@H]1[C@@H](O)[C@H]2[C@@H]3CC[C@@H]([C@H](C)C(=O)NCCS(=O)(=O)O)[C@H]3[C@H](C)C[C@@H]2[C@@]2(C)CC[C@@H](O)C[C@@H]12`, the Activity in assay [1] (filed as agonist) is 61%.

Regarding `CC[C@H]1[C@@H](O)[C@H]2[C@@H]3CC[C@@H]([C@H](C)CCC(=O)O)[C@H]3[C@H](C)C[C@@H]2[C@@]2(C)CC[C@@H](O)C[C@@H]12`, the Activity in assay [3] stood at 31%; in assay [1] (filed as agonist), 62%.

For the compound `C[C@H](CC(=O)NCCS(=O)(=O)O)[C@@H]1CC[C@@H]2[C@@H]1[C@H](C)C[C@H]1[C@H]2[C@H](O)C[C@@H]2C[C@H](O)CC[C@@]21C`, the Activity in assay [1] was 7%.

For the compound `CC[C@H]1[C@@H](O)[C@H]2[C@@H]3CC[C@H]([C@H](C)CCCC(=O)NCCS(=O)(=O)O)[C@H]3[C@H](C)C[C@@H]2[C@@]2(C)CC[C@@H](O)C[C@@H]12`, the outcome in assay [1] was inactive.

Take `CC[C@H]1[C@@H](O)[C@H]2[C@@H]3CC[C@@H]([C@H](C)CCCC(=O)NCCS(=O)(=O)O)[C@H]3[C@H](C)C[C@@H]2[C@@]2(C)CC[C@@H](O)C[C@@H]12`: the midpoint of the response in assay [2], the EC50, lay at 270 nM. The Activity in assay [1] (filed as agonist) came to 99%.

`C[C@H](CCC(=O)NCCS(=O)(=O)O)[C@@H]1CC[C@@H]2[C@@H]1[C@H](C)C[C@H]1[C@H]2[C@H](O)C[C@@H]2C[C@H](O)CC[C@@]21C` registered an Activity in assay [1] (filed as agonist) of 61%.

Regarding `CC[C@H]1[C@@H](O)[C@H]2[C@@H]3CC[C@@H]([C@H](C)CC(=O)O)[C@H]3[C@H](C)C[C@@H]2[C@@]2(C)CC[C@@H](O)C[C@@H]12`, in assay [1] (filed as agonist), the Activity stood at 42%.

As to `CC[C@H]1[C@@H](O)[C@H]2[C@@H]3CC[C@H]([C@H](C)CC(=O)NCCS(=O)(=O)O)[C@H]3[C@H](C)C[C@@H]2[C@@]2(C)CC[C@@H](O)C[C@@H]12`, the outcome in assay [1] was inactive.

Turning to `CC[C@H]1[C@@H](O)[C@H]2[C@@H]3CC[C@@H]([C@H](C)C(=O)O)[C@H]3[C@H](C)C[C@@H]2[C@@]2(C)CC[C@@H](O)C[C@@H]12`, in assay [1], the Activity came out at 10%.

As for `CC[C@H]1[C@@H](O)[C@H]2[C@@H]3CC[C@@H]([C@H](C)CCCC(=O)O)[C@H]3[C@H](C)C[C@@H]2[C@@]2(C)CC[C@@H](O)C[C@@H]12`, the results for the Activity in assay [3] and in assay [1] (filed as agonist) were 23% and 69%, respectively.

On to `C[C@H](CCCC(=O)O)[C@H]1CC[C@@H]2[C@@H]1[C@H](C)C[C@H]1[C@H]2[C@H](O)C[C@@H]2C[C@H](O)CC[C@@]21C`, for which the outcome in assay [1] was inactive.

As for `C[C@H](CCCCC(=O)O)[C@H]1CC[C@@H]2[C@@H]1[C@H](C)C[C@H]1[C@H]2[C@H](O)C[C@@H]2C[C@H](O)CC[C@@]21C`, in assay [1], the result was inactive.
